The values that follow come from ChEMBL document CHEMBL5252545, “Elucidation of antimicrobial activity and mechanism of action by N-substituted carbazole derivatives” (Bioorg Med Chem Lett, 2017).

Calls of active or inactive are those of the source. No cut-off for these calls is given here.

Data set [1] is described as follows: Dissociation constant, pKa of the compound. In kind it is physicochemical.
The subject of the next data set is Candida albicans. In words: Fungicidal activity against Candida albicans SC5314 assessed as cell death at 5 to 10 uM measured upto 24 hrs by time-kill assay. In kind it is functional, organism-based. Particulars: dose 5-10 µM. A digest of the protocol:
(§1)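 Time-kill assay: C. albicans or C. glabrata cells at 1×10^5 CFU/ml incubated with compound at 5 or 10 μM. DMSO final concentration 1%. Viability followed over time.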

For the next data set, the system named is Nakaseomyces glabratus. Put plainly: Fungicidal against wild type Candida glabrata ATCC 90030 assessed as cell death at 5 to 10 uM measured upto 24 hrs by time-kill assay. In kind it is functional, organism-based. Particulars: dose 5-10 µM. A digest of the protocol:
as §1

Data set [2] addresses T1, Plasma membrane ATPase 1 (Saccharomyces cerevisiae (strain ATCC 204508 / S288c) (Baker's yeast)) (UniProt P05030).
T1 sequence (whole entry): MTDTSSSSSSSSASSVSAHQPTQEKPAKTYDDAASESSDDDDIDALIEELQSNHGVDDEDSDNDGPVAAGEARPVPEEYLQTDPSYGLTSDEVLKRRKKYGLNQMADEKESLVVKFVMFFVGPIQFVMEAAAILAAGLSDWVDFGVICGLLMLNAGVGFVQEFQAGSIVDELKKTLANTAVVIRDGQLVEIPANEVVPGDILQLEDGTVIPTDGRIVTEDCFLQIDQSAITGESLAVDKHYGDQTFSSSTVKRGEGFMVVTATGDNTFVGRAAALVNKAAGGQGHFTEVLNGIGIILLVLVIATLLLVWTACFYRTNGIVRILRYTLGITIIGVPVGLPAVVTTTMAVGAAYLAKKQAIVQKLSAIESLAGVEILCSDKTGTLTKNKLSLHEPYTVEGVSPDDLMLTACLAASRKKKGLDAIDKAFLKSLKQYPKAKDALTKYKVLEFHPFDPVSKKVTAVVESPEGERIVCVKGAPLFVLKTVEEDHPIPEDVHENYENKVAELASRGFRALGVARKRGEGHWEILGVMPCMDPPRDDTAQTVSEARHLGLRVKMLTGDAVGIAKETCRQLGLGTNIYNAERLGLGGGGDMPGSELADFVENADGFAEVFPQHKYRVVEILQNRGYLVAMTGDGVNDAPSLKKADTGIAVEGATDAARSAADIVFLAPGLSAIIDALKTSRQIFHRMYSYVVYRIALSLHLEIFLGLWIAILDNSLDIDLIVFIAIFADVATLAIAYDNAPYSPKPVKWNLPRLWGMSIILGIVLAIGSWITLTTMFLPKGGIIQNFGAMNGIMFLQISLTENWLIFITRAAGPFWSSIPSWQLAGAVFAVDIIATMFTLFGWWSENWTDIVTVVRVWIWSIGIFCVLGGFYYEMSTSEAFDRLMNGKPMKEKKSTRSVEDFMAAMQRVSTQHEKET
In words: Inhibition of Saccharomyces cerevisiae H+ ATPase pma1 isoform assessed as reduction in ATP hydrolysis rate at 10 uM measured upto 150 sec by measuring […] ATPase activity by spectrophotometry method. A digest of the protocol:
(§2)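 S. cerevisiae plasma membranes containing H⁺-ATPase added to start the reaction in pH 7 buffer with 5 mM ATP. Compound added at the indicated times, final DMSO 1.1%. Initial ATP hydrolysis rate read spectrophotometrically by NADH-coupled assay with phosphoenolpyruvate regenerating ATP.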

Data set [3] concerns the target T1, Plasma membrane ATPase 1 (Saccharomyces cerevisiae (strain ATCC 204508 / S288c) (Baker's yeast)). Put plainly: Inhibition of Saccharomyces cerevisiae H+ ATPase pma1 isoform assessed as reduction in ATP hydrolysis rate at 100 uM measured upto 150 sec by measuring […] ATPase activity by spectrophotometry method. A digest of the protocol:
as §2

For data set [4] the target is unchanged. In words: Inhibition of Saccharomyces cerevisiae H+ ATPase pma1 isoform assessed as reduction in ATP hydrolysis rate at 50 uM measured upto 150 sec by measuring […] ATPase activity by spectrophotometry method. A digest of the protocol: as §2

For orientation: pKa means the pH at which an ionisable group is half protonated. Read a low pKa as a group that gives up its proton readily. Consider `OC(Cn1cncn1)Cn1c2ccc(Cl)cc2c2cc(Cl)ccc21` (stereo not given), for which the pKa in data set [1] is 2.7.
Consider `CCC(C)NCC(O)Cn1c2ccc(Cl)cc2c2cc(Cl)ccc21` (stereo not given), for which the result in the data set with Candida albicans and in the data set on Nakaseomyces glabratus was Active. In addition, the pKa in data set [1] came out at 9.2. Besides, the inhibition result in data set [2] was “Active”.
In data set [1], `CN1CCN(CC(O)Cn2c3ccc(Cl)cc3c3cc(Cl)ccc32)CC1` (stereo not given) returned a pKa of 7.6.
`OC(Cn1ccnc1)Cn1c2ccc(Cl)cc2c2cc(Cl)ccc21` (stereo not given) came in with a pKa in data set [1] of 7.1. The inhibition entry in data set [3] is “Active”.
As for `OC(CN1CCOCC1)Cn1c2ccc(Cl)cc2c2cc(Cl)ccc21` (stereo not given), the inhibition result in data set [4] was “Active”. The molecule also registered a pKa in data set [1] of 6.6.
